Assay results reported in ChEMBL document CHEMBL3351944 (J Nat Prod, 2014).

Key:
MCF7 [1] = assay: Antiproliferative activity against human MCF7 cells assessed as growth inhibition after 72 hrs by MTS/PMS assay relative to DNSO-treated control; format: functional
Summary of the method: (§1)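 MCF7 cells seeded at 2000/well and left to attach overnight. Six-point curves in duplicate over 100 nM–100 μM for test compounds and 1 nM–1 μM for geldanamycin, 1% DMSO final, 72 h at 37 °C. Growth read by MTS/PMS and normalized to 1% DMSO controls. At least two independent experiments; nonlinear regression gave IC50 and % inhibition.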

MCF7 [2] = assay: Antiproliferative activity against human MCF7 cells assessed as growth inhibition after 72 hrs by MTS/PMS assay; format: functional, cell-based; settings: MCF7, 72 h; summary of the method: as §1
MDCK [3] = assay: Apparent permeability from basolateral side to apical in verapamil pretreated MDCK cells expressing MDR1 at 10 uM after 60 mins by LC/MS analysis; format: ADME, cell-based, Canis lupus familiaris; settings: dog, 1 h
MDCK [4] = assay: Apparent permeability from basolateral side to apical in MDCK cells expressing MDR1 at 10 uM after 60 mins by LC/MS analysis; format: ADME, cell-based, Canis lupus familiaris; settings: dog, 1 h
[5] = target: T1, Kappa-type opioid receptor (Homo sapiens, UniProt P41145); assay: Agonist activity at human kappa opioid receptor expressed CHO cells co-expressing Galphaq16 assessed as calcium mobilization by fluorescence assay; format: functional, cell-based
T1 sequence (P41145 whole entry): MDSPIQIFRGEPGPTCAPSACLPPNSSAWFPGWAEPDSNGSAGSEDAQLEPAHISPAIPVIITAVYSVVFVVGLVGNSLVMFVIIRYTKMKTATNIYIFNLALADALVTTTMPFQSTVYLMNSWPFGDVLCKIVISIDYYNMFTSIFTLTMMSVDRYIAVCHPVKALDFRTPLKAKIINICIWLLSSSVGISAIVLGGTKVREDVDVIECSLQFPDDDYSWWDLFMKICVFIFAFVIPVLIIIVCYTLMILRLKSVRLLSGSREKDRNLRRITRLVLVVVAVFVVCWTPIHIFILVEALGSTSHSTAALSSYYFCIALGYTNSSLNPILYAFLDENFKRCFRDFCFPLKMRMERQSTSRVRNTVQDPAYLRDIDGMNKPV
Summary of the method: (§2)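 CHO cells stably expressing KOP and Gαq16, grown overnight at 37 °C. Loaded with Calcium 5 dye in HBSS with 20 mM HEPES, 0.25% BSA, 1% DMSO, […], 1 h at 37 °C. Compounds added as 10× dilutions, top 10 μM. Fluorescence change over baseline recorded for 60 s. 10-point curves in duplicate, n = 2. Nonlinear regression gave EC50 and Emax.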

[6] = target: T1, Kappa-type opioid receptor; assay: Agonist activity at human kappa opioid receptor expressed CHO cells co-expressing Galphaq16 assessed as calcium mobilization by fluorescence assay relative to (-)-U69593; format: functional, cell-based; summary of the method: as §2

SMILES	inhibition (INH) (MCF7 [1]) [%]	IC50 (MCF7 [2]) [nM]	permeability (MDCK [3]) [%]	permeability (MDCK [4]) [%]	EC50 [5] [nM]	Emax [6] [%]
O=C1C=CC(=O)C=C1 [BENZOQUINONE]	85	2570	–	–	–	–
COc1cc2nc(N3CCN(C(=O)c4ccco4)CC3)nc(N)c2cc1OC [PRAZOSIN]	–	–	35.5	6.7	–	–
Cn1c(=O)c2c(ncn2C)n(C)c1=O [CAFFEINE]	–	–	73	85.9	–	–
COC1=C2C[C@@H](C)C[C@H](OC)[C@H](O)[C@@H](C)/C=C(\C)[C@H](OC(N)=O)[C@@H](OC)/C=C\C=C(/C)C(=O)NC(=CC1=O)C2=O [GELDANAMYCIN]	81	40	–	–	–	–
COC(=O)[C@@H]1C[C@H](OC(C)=O)C(=O)[C@H]2[C@@]1(C)CC[C@H]1C(=O)O[C@H](CC3=CC(=O)C(OC)=C(OC)C3=O)C[C@]21C	86	2700	47.2	5	> 10000	–
COC(=O)[C@@H]1C[C@H](OC(C)=O)C(=O)[C@H]2[C@@]1(C)CC[C@H]1C(=O)O[C@H](CC3=CC(=O)C(OC)=CC3=O)C[C@]21C	83	5840	38.4	9.7	> 10000	–
COC(=O)[C@@H]1C[C@H](OC(C)=O)C(=O)[C@H]2[C@@]1(C)CC[C@H]1C(=O)O[C@H](CC3=CC(=O)C=CC3=O)C[C@]21C	77	6540	–	–	2500	27
COC(=O)[C@@H]1C[C@H](OC(C)=O)C(=O)[C@H]2[C@@]1(C)CC[C@H]1C(=O)O[C@H](c3ccoc3)C[C@]21C [SALVINORIN A]	–	> 100000	54.2	21.2	–	–
